Reference: ChEMBL document CHEMBL3091324, “The optimization of aminooxadiazoles as orally active inhibitors of Cdc7” (Bioorg Med Chem Lett, 2013)
Values after ≈ are worked out from the molar mass of the structure shown.

What was measured:
[1] = Intrinsic clearance in rat liver microsomes; type: ADME; settings: read-out: CLH
[2] = biological target: Cell division cycle 7-related protein kinase (Homo sapiens, UniProt O00311); experiment: Inhibition of Cdc7-mediated MCM2 phosphorylation at Ser53 in human HCT116 cells after 14 hrs by immunostaining assay; type: cell-based, HCT-116
[3] = biological target: Cyclin-dependent kinase 1/cyclin B1 (Homo sapiens, UniProt P06493); experiment: Inhibition of CDK1/cyclin B (unknown origin) by HTRF assay; type: protein-complex assay
[4] = biological target: CDC7/DBF4 (Cell division cycle 7-related protein kinase/Activator of S phase kinase) (Homo sapiens, UniProt O00311); experiment: Inhibition of Cdc7/Dbf4 (unknown origin)-mediated MCM2 phosphorylation at Ser53 by protein A amplified luminescent proximity homogeneous assay; type: protein-complex assay
[5] = biological target: Cyclin-dependent kinase 2/cyclin E1 (Homo sapiens, UniProt P24941); experiment: Inhibition of CDK2/cyclin E (unknown origin) using ULight peptide as substrate by HTRF assay; type: protein-complex assay
CDK9/cyclin T1 = CDK9/cyclin T1 (Homo sapiens, UniProt P50750); experiment: Inhibition of CDK9/cyclin T1 (unknown origin) using 4eBP1 ULight peptide as substrate by HTRF assay; type: protein-complex assay
[6] = Intrinsic clearance in human liver microsomes; type: ADME; settings: read-out: CLH
HCT-116 = experiment: Cytotoxicity against human HCT116 cells assessed as cell viability after days by CellTiterGlo assay; type: functional, cell-based
Procedure, shortened: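 HCT-116 cells exposed to compound for 4 d; cell viability IC50 determined.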

Plasma [7] = experiment: Unbound plasma concentration in NCR/nude mouse xenografted with human HCT116 cells at 100 mg/kg, po measured at 16 hrs by LC-MS analysis; type: ADME, organism-based, HCT-116; design: dose 100 mg/kg, route oral; settings: in vivo
Procedure, shortened: (§1)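 Female NCR/nude mice (n = 3) dosed orally at 100 mg/kg; plasma sampled at 6 and 16 h; unbound concentration calculated from total plasma concentration and percent free fraction in mouse plasma.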

Mus musculus [8] = experiment: In vivo inhibition of Cdc7 in tumor of NCR/nude mouse xenografted with human HCT116 cells assessed as remaining Ser53 phosphorylated MCM2 level at 100 mg/kg, po measured at 16 hrs relative to control; type: functional, HCT-116
Procedure, shortened: (§2)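 Female NCR/nude mice (n = 3 per group) given single oral dose of 100 mg/kg; pMCM2 levels measured at 6 and 16 h, expressed as % remaining versus vehicle control group; significance by one-way ANOVA with Dunnett's test.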

[9] = Oral bioavailability rat in 5 mg/kg; type: ADME, organism-based; settings: in vivo
[10] = Mean residence time in rat at 1 mg/kg, iv and 5 mg/kg, po; type: ADME, organism-based; settings: in vivo
[11] = Volume of distribution at steady state in rat at 1 mg/kg, iv and 5 mg/kg, po; type: ADME, organism-based; settings: in vivo, read-out: Vdss
Mus musculus [12] = experiment: In vivo inhibition of Cdc7-mediated MCM2 phosphorylation at Ser53 in tumor of NCR/nude mouse xenografted with human HCT116 cells at 100 mg/kg, po; type: functional, organism-based; design: dose 100 mg/kg; settings: HCT-116, TDE = time-dependent effect; procedure, shortened: as §2
[13] = Clearance in rat at 1 mg/kg, iv and 5 mg/kg, po; type: ADME, organism-based; settings: in vivo
Mus musculus [14] = experiment: In vivo inhibition of Cdc7 in tumor of NCR/nude mouse xenografted with human HCT116 cells assessed as remaining Ser53 phosphorylated MCM2 level at 100 mg/kg, po measured at 6 hrs relative to control; type: functional, HCT-116; procedure, shortened: as §2
Plasma [15] = experiment: Unbound plasma concentration in NCR/nude mouse xenografted with human HCT116 cells at 100 mg/kg, po measured at 6 hrs by LC-MS analysis; type: ADME, organism-based, HCT-116; design: dose 100 mg/kg, route oral; settings: in vivo; procedure, shortened: as §1
[16] = Solubility of the compound in simulated intestinal fluid; type: ADME
Homo sapiens = species on record: Homo sapiens; experiment: Selectivity ratio of IC50 for CDK2/cyclin E (unknown origin) to IC50 for Cdc7/Dbf4 (unknown origin)
[17] = Mean residence time in rat at 2 mg/kg, iv; type: ADME, organism-based; design: dose 2 mg/kg, route intravenous; settings: in vivo
[18] = Volume of distribution at steady state in rat at 2 mg/kg, iv; type: ADME, organism-based; design: dose 2 mg/kg, route intravenous; settings: in vivo, read-out: Vdss
[19] = Clearance in rat at 2 mg/kg, iv; type: ADME, organism-based; design: dose 2 mg/kg, route intravenous; settings: in vivo

Cyclin-dependent kinase 1/cyclin B1, sequence (P06493 whole entry): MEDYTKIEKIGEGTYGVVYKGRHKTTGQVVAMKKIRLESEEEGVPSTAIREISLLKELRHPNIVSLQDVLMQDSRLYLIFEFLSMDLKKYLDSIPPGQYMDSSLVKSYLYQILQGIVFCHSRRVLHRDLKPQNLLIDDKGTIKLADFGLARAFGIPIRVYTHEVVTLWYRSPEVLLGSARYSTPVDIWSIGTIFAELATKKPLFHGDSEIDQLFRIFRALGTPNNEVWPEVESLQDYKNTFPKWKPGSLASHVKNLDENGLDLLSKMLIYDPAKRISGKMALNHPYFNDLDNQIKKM
Cyclin-dependent kinase 1/cyclin B1, sequence (P14635 whole entry, further chain): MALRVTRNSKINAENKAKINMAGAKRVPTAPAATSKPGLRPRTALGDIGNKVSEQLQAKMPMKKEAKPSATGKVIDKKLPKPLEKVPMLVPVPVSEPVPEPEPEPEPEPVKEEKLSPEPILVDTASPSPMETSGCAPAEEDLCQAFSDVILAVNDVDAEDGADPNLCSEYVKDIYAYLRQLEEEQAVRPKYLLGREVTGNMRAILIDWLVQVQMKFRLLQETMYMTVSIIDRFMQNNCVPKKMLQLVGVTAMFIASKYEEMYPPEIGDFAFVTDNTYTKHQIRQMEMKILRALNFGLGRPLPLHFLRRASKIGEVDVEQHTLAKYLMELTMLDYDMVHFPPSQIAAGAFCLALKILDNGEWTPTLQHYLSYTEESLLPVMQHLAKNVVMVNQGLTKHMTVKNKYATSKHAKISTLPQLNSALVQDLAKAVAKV
Cell division cycle 7-related protein kinase, sequence (O00311 whole entry): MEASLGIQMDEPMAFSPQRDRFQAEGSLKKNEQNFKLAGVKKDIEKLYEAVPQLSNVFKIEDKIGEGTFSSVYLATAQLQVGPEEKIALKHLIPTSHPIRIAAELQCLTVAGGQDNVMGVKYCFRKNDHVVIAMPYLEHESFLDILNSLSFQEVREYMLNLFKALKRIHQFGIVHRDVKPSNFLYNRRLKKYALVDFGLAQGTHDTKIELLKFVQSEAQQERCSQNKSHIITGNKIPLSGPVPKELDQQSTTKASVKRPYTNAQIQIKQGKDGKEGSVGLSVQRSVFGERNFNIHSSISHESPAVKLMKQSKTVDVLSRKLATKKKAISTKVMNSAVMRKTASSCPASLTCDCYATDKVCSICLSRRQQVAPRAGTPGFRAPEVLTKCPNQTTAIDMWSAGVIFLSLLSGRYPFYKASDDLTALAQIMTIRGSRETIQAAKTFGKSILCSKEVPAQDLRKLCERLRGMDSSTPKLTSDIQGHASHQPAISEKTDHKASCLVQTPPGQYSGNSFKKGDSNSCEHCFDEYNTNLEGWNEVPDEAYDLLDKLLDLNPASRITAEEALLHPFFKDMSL
CDC7/DBF4 (Cell division cycle 7-related protein kinase/Activator of S phase kinase), sequence (Q9UBU7 whole entry): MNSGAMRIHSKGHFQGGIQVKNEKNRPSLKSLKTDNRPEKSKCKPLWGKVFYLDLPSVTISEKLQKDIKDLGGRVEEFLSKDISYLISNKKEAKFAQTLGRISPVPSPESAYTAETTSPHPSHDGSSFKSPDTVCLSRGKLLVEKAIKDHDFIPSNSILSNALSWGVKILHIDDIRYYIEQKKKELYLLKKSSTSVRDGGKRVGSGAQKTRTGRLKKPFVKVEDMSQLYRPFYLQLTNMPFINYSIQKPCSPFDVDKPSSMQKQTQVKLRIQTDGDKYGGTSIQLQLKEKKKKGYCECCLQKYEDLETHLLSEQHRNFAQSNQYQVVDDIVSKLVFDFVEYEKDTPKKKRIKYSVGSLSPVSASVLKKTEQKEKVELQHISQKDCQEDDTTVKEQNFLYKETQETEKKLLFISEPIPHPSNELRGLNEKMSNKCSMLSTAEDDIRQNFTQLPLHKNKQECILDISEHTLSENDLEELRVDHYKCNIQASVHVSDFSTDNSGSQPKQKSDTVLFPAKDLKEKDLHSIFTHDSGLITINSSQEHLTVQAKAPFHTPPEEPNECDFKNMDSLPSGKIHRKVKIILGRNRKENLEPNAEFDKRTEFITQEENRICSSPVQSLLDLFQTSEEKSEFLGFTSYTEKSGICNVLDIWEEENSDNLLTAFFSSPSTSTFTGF
CDC7/DBF4 (Cell division cycle 7-related protein kinase/Activator of S phase kinase), sequence (O00311 whole entry): as the sequence (O00311 whole entry) above
CDK9/cyclin T1, sequence (O60563 whole entry): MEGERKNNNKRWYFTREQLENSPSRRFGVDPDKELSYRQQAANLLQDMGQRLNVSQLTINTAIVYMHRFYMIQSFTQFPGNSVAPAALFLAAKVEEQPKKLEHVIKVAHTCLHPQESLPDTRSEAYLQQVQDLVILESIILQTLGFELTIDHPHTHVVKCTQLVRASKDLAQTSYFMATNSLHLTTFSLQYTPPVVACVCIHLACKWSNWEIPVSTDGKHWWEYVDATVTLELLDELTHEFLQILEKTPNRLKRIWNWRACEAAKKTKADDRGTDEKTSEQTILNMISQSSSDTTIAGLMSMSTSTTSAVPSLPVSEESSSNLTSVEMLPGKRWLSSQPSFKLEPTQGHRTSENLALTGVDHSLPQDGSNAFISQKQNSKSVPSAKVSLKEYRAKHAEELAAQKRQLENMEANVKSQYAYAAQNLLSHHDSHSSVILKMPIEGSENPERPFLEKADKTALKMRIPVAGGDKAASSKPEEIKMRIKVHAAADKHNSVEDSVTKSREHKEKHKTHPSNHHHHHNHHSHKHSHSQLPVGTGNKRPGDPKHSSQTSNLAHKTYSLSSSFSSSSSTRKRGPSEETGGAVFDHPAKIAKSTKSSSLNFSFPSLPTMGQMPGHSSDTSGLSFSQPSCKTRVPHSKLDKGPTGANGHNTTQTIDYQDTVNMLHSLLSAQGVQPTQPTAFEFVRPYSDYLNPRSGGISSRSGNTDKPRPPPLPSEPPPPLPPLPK
CDK9/cyclin T1, sequence (P50750 whole entry): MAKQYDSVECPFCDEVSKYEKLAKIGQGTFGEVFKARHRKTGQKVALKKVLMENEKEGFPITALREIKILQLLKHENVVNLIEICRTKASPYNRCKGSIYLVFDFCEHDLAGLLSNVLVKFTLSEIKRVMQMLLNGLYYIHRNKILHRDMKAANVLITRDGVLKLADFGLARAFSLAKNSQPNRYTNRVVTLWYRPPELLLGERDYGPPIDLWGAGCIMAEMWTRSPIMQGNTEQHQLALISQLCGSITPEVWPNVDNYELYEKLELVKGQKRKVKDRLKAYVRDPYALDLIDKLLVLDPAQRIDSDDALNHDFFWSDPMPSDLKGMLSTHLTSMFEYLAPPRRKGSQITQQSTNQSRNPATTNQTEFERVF

SMILES | microsomal CLint [1] [µL/min/mg] | IC50 [2] [nM] | IC50 [4] [nM] | IC50 [5] [nM] | microsomal CLint [6] [µL/min/mg] | other results
Fc1ccc2c(-c3nnc(N[C@@H](c4cccnc4F)C4CC4)o3)c[nH]c2n1 | 413 | 250 | 3.9 | 4000 | < 14 | IC50 [3]: > 50 µM; IC50 (CDK9/cyclin T1): 2400 nM
O=C1Cc2cc(-c3nnc(NCc4ccccc4)o3)ccc2N1 | < 14 | > 50000 | 770 | 33000 | < 14 | –
Fc1cnc2[nH]cc(-c3nnc(N[C@@H](c4cccnc4F)C4CC4)o3)c2c1 | 20 | 32 | 1.1 | 670 | < 14 | IC50 (HCT-116): 2400 nM; Cp(f) (Plasma [7]): 0.3 µM; Remaining Ser53 phospho-MCM2 vs control (Mus musculus [8]): 30%; bioavailability [9]: 50%; IC50 [3]: 6.6 µM; MRT [10]: 1.9 h; Vd [11]: 3.3 L/kg; Activity (Mus musculus [12]): tde; clearance [13]: 28.3 mL/min/kg; Remaining phospho-MCM2 (% of control) (Mus musculus [14]): 46%; Cp(f) (Plasma [15]): 0.61 µM; solubility [16]: 160 µg/mL (≈ 434 µM); IC50 (CDK9/cyclin T1): 460 nM
c1ccc(CNc2nnc(-c3c[nH]c4ncccc34)o2)cc1 | 40 | 780 | 24 | 150 | 31 | Ratio IC50 (Homo sapiens): 6
C[C@H](Nc1nnc(-c2c[nH]c3ncccc23)o1)c1ccccc1 | 17 | 2600 | 35 | 98 | 15 | –
c1cnc2[nH]cc(-c3nnc(NCc4ccncc4)o3)c2c1 | 37 | 12000 | 110 | 350 | < 14 | –
CC(C)(Nc1nnc(-c2c[nH]c3ncccc23)o1)c1ccccc1 | 35 | 6200 | 120 | 7 | 30 | –
Fc1ccccc1CNc1nnc(-c2c[nH]c3ncccc23)o1 | 46 | 1600 | 35 | 580 | 32 | Ratio IC50 (Homo sapiens): 17
Nc1n[nH]c2ccc(-c3nnc(NCc4ccccc4)o3)cc12 | 74 | 1200 | 11 | 230 | 26 | –
CC(C)[C@@H](Nc1nnc(-c2c[nH]c3ncccc23)o1)c1ccccc1 | 51 | 140 | 2 | 1200 | 66 | –
c1ccc([C@H](Nc2nnc(-c3c[nH]c4ncccc34)o2)C2CC2)cc1 | 31 | 71 | 1 | 1600 | 56 | –
Fc1ncccc1[C@H](Nc1nnc(-c2c[nH]c3ncccc23)o1)C1CC1 | 80 | 51 | 0.69 | 490 | 21 | IC50 (HCT-116): 1800 nM; Cp(f) (Plasma [7]): 0.07 µM; Remaining Ser53 phospho-MCM2 vs control (Mus musculus [8]): 41%; bioavailability [9]: 41%; IC50 [3]: 7.3 µM; MRT [10]: 1.3 h; Vd [11]: 5.9 L/kg; clearance [13]: 75 mL/min/kg; Remaining phospho-MCM2 (% of control) (Mus musculus [14]): 40%; Cp(f) (Plasma [15]): 1.3 µM; solubility [16]: 200 µg/mL (≈ 571 µM); IC50 (CDK9/cyclin T1): 120 nM
c1ccc(CNc2nnc(-c3ccc4cnccc4c3)o2)cc1 | 166 | 710 | 17 | 350 | 120 | MRT [17]: 12 min; Vd [18]: 4.3 L/kg; clearance [19]: 300 mL/min/kg
